Experimental data reported in ChEMBL document CHEMBL5247671, “Design and Synthesis of Pyrazole-Based Macrocyclic Kinase Inhibitors Targeting BMPR2” (ACS Med Chem Lett, 2023).

Columns and labels:
[1] = target: T1, Tyrosine-protein kinase Mer (Homo sapiens) (UniProt Q12866); experiment: Inhibition of recombinant MERTK (unknown origin) at 10 uM by DSF assay relative to staurosporine
T1 sequence (whole entry): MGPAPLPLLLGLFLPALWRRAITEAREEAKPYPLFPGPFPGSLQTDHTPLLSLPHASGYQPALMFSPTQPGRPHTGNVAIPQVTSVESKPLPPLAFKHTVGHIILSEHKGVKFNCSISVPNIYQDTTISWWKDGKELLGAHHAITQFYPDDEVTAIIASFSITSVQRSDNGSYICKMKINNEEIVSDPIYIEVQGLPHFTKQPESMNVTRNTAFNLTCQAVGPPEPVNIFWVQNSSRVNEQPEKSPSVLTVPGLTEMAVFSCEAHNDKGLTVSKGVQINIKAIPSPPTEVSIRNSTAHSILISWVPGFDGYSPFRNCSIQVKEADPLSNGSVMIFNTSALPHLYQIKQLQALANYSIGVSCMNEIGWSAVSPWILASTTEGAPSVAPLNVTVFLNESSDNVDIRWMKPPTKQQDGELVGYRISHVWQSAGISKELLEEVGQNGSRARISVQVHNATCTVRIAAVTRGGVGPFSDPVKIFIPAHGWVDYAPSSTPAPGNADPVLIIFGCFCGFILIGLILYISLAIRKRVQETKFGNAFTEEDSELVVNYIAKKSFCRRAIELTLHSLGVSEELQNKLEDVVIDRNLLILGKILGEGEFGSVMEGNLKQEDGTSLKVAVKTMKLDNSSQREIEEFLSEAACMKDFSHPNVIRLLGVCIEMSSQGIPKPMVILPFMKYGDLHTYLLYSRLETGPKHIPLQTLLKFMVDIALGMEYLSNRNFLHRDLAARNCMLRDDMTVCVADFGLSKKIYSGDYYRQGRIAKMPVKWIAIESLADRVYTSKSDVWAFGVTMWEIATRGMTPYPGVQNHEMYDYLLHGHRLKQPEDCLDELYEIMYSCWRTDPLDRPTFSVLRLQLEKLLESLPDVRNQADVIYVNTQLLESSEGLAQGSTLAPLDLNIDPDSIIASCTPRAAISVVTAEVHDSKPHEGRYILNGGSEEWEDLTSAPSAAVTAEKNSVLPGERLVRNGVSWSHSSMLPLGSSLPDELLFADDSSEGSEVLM
Procedure, shortened: (§1)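 Differential scanning fluorimetry on an in-house panel of 90 recombinant kinases. Stabilization is read as the shift in melting temperature (ΔTm) relative to ligand-free protein. Staurosporine served as the positive control, and binding was also compared against its ΔTm.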

[2] = target: T2, Mitogen-activated protein kinase 15 (Homo sapiens) (UniProt Q8TD08); experiment: Inhibition of recombinant MAPK15 (unknown origin) at 10 uM by DSF assay relative to staurosporine; procedure, shortened: as §1
T2 sequence (whole entry): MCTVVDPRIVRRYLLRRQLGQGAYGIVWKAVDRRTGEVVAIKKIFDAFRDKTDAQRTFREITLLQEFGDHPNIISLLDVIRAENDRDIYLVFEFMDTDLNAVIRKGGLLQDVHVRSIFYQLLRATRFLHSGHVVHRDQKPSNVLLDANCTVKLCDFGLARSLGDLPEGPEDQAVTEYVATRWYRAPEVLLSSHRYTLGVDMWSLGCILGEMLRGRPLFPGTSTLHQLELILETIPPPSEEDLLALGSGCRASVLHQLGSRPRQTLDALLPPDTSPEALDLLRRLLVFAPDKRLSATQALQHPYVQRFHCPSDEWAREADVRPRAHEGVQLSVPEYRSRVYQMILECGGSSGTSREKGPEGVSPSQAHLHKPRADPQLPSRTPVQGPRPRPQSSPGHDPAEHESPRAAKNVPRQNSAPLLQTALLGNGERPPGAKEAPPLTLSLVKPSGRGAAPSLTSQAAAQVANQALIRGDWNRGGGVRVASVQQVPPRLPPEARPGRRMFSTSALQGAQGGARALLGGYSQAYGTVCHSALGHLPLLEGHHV

[3] = target: T3, Bone morphogenetic protein receptor type-2 (Homo sapiens) (UniProt Q13873); experiment: Inhibition of BMPR2 (unknown origin) assessed as residual activity at 1 uM by Kinomescan assay relative to staurosporine
T3 sequence (whole entry): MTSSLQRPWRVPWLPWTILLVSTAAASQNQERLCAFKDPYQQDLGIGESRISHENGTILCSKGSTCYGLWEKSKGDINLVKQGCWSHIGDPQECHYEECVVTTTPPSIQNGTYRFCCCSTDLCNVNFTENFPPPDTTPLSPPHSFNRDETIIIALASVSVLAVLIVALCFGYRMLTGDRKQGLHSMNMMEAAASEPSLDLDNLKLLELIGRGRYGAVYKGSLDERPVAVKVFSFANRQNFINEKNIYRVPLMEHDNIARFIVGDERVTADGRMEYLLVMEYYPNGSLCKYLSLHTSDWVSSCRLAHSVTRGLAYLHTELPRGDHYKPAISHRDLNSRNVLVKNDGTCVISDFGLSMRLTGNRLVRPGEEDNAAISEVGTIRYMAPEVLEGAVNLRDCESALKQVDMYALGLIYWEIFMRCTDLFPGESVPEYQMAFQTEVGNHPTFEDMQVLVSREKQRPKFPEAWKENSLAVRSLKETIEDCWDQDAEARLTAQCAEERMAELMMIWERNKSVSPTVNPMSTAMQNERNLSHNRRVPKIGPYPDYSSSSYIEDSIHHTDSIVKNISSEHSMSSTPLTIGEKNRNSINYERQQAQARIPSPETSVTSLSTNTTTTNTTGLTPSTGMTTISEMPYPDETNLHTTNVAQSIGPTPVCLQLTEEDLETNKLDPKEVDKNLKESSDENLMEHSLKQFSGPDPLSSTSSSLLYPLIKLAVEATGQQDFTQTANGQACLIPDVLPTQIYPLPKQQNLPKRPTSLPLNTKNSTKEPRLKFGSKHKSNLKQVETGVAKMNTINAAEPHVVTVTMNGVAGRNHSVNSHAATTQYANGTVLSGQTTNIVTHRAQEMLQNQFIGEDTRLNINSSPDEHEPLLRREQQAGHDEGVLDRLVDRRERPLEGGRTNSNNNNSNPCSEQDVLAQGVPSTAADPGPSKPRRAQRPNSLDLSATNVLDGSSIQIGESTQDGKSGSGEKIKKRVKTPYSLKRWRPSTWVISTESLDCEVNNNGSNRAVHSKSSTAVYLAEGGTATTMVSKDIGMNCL

[4] = target: T3, Bone morphogenetic protein receptor type-2 (Homo sapiens); experiment: Binding affinity to BMPR2 (unknown origin) assessed as change in entropy by ITC assay
Procedure, shortened: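 Binding measured by isothermal titration calorimetry against the recombinant BMPR2 kinase domain. Thermodynamic binding parameters, including the dissociation constant, were derived from the titration data.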

- inhibition [1]: 48%
- Activity [3]: 8.3%
- deltaS [4]: 3.7 cal/mol.K
Structure (SMILES): O=C1NCCc2ccc(cc2)Nc2nccc(n2)Nc2cc1[nH]n2
- inhibition [2]: 26%
